Measurements reported in ChEMBL document CHEMBL1147861, “SAR studies on a novel series of human cytomegalovirus primase inhibitors” (Bioorg Med Chem Lett, 2007).

How the values were obtained:
Human betaherpesvirus 5 [1] = test: Antiviral activity against HCMV infected HFF cells after 5 days by dot blot assay; assay type: functional, organism-based
Outline: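 HFF fibroblasts infected with luciferase-expressing recombinant CMV (rCMVLUC), then cultured 5 days across a range of drug concentrations. Viral DNA harvested, immobilized on membrane, hybridized with radiolabeled CMV-specific probe. IC50 = concentration giving 50% reduction of membrane-bound radioactivity relative to vehicle-only infected cells.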

Human betaherpesvirus 5 [2] = test: Antiviral activity against HCMV infected HFF cells after 5 to 7 days by viral yield assay; assay type: functional
Outline: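 rCMVLUC-infected HFF cells incubated 5–7 days with varying drug concentrations; viral yield determined by immunofluorescence using human anti-HCMV antiserum.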

[3] = Cytotoxicity against HFF cells by alamar blue assay; assay type: cell-based; settings: human
Outline: (§1)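 Cells seeded and exposed to a range of compound concentrations; Alamar blue added at 0, 24, 48 and 72 h, fluorescence read after further 3 h incubation. IC50 = concentration inhibiting cell growth by 50%.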

[4] = Cytotoxicity against human Jurkat cells by alamar blue assay; assay type: cell-based; outline: as §1
[5] = Cytotoxicity against human bone marrow cells assessed as inhibition of CFU-GM formation after 15 days; assay type: cell-based, Bone marrow cell
Outline: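 Human bone marrow cells washed in IMDM–2% FBS, viable nucleated/mononuclear cells counted, adjusted to 10⁶ cells/mL, drug added, diluted 1:10 in methylcellulose medium and plated. After 15 days at 37 °C, humid 5% CO₂, CFU-GM colonies counted microscopically; IC50 = concentration halving colony formation.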

[6] = Clearance in rat; assay type: ADME, organism-based; settings: in vivo
[7] = Oral bioavailability in rat; assay type: ADME, organism-based; settings: in vivo
[8] = Bioavailability in rat at 2 mg/kg, po; assay type: ADME, organism-based; settings: in vivo
[9] = Human betaherpesvirus 5, HFF, 120 h

Structure (SMILES)	IC50 (Human betaherpesvirus 5 [1]; [9]) [µM]	further results
Cc1nc(N[C@@H]2COC[C@@H]2C)nc(-n2ccnc2C)c1[N+](=O)[O-]	0.15	
Cc1nc(NC2CCSCC2)nc(-n2ccnc2C)c1[N+](=O)[O-]	0.4	
Cc1nc(NCc2ccccc2OC(F)(F)F)nc(-n2ccnc2C)c1[N+](=O)[O-]	0.2	
Cc1nc(NCCC(C)C)nc(-n2ccnc2C)c1[N+](=O)[O-]	0.3	
Cc1nc(N[C@H]2CCCC[C@H]2C)nc(-n2ccnc2C)c1[N+](=O)[O-]	0.7	
Cc1nc(NC2CCCCC2C)nc(-n2ccnc2C)c1[N+](=O)[O-] (stereo not given)	0.08	
Cc1ccccc1CNc1nc(C)c([N+](=O)[O-])c(-n2ccnc2C)n1	0.2	
Cc1nc(NC(C)CCc2ccccc2)nc(-n2ccnc2C)c1[N+](=O)[O-] (stereo not given)	0.35	
Cc1nc(NCc2ccc(F)c(F)c2)nc(-n2ccnc2C)c1[N+](=O)[O-]	0.4	
Cc1ccc(CNc2nc(C)c([N+](=O)[O-])c(-n3ccnc3C)n2)cc1	1.6	
Cc1nc(NCC2CCCCO2)nc(-n2ccnc2C)c1[N+](=O)[O-] (stereo not given)	4	
Cc1nc(NCc2ccc(Cl)c(Cl)c2)nc(-n2ccnc2C)c1[N+](=O)[O-]	0.2	
Cc1nc(N[C@@H]2COC[C@@H]2C)nc(-n2ccnc2C)c1[N+](=O)[O-].Cl		EC99.9 (Human betaherpesvirus 5 [2]): 0.4 µM; clearance [6]: 1.4 L/h/kg; CC50 [3]: 100 µM; IC50 (Human betaherpesvirus 5 [1]; hff): 0.13 µM; bioavailability [7]: 21%; CC50 [4]: 50 µM; CC50 at 360 h [5]: 50 µM
CCS(=O)(=O)CCNc1nc(C)c([N+](=O)[O-])c(-n2ccnc2C)n1	1.3	
Cc1nc(N)nc(-n2ccnc2C)c1[N+](=O)[O-]	2	bioavailability [8]: 59%
Cc1nc(NC(C)CC(C)C)nc(-n2ccnc2C)c1[N+](=O)[O-] (stereo not given)	0.13	
Cc1nc(NC2CCC(C)C2)nc(-n2ccnc2C)c1[N+](=O)[O-] (stereo not given)	0.1	

Structure (SMILES)	IC50 (Human betaherpesvirus 5 [1]; [9]) [µM]	further results
Cc1nc(NC2CCCCC2)nc(-n2ccnc2C)c1[N+](=O)[O-]	0.2	
CC[C@H]1CCCC[C@@H]1Nc1nc(C)c([N+](=O)[O-])c(-n2ccnc2C)n1	0.09	
Cc1nc(NC2CCSC2)nc(-n2ccnc2C)c1[N+](=O)[O-] (stereo not given)	0.25	
Cc1nc(N[C@H]2COC[C@H]2C)nc(-n2ccnc2C)c1[N+](=O)[O-]	0.2	
Cc1nc(NCc2ccc(F)cc2Cl)nc(-n2ccnc2C)c1[N+](=O)[O-]	0.25	
Cc1nc(NCc2ccc(F)cc2)nc(-n2ccnc2C)c1[N+](=O)[O-]	0.15	
COc1cccc(CNc2nc(C)c([N+](=O)[O-])c(-n3ccnc3C)n2)c1	0.3	
Cc1nc(NC2CCCC2C)nc(-n2ccnc2C)c1[N+](=O)[O-] (stereo not given)	0.5	
Cc1nc(N[C@H]2CC=CC[C@@H]2C)nc(-n2ccnc2C)c1[N+](=O)[O-]	0.3	
Cc1nc(NCc2cc(C(F)(F)F)cc(C(F)(F)F)c2)nc(-n2ccnc2C)c1[N+](=O)[O-]	15	
Cc1nc(NC[C@@H]2OCCC[C@H]2C)nc(-n2ccnc2C)c1[N+](=O)[O-]	0.4	
Cc1nc(NCc2cccc(F)c2)nc(-n2ccnc2C)c1[N+](=O)[O-]	0.25	
CC[C@@H]1CC=CC[C@@H]1Nc1nc(C)c([N+](=O)[O-])c(-n2ccnc2C)n1	0.1	
Cc1cccc(CNc2nc(C)c([N+](=O)[O-])c(-n3ccnc3C)n2)c1	0.5	
Nc1ccn(C[C@@H](CO)OCP(=O)(O)O)c(=O)n1.O.O [CIDOFOVIR]	0.35	EC99.9 (Human betaherpesvirus 5 [2]): 0.9 µM; CC50 [3]: 100 µM; CC50 [4]: 100 µM; CC50 at 360 h [5]: 6 µM
Cc1nc(N[C@@H]2CCO[C@@H]2C)nc(-n2ccnc2C)c1[N+](=O)[O-]	0.5	

The next lines start with results.

IC50 (Human betaherpesvirus 5 [1]; [9]) [µM]	Structure (SMILES)	further results
0.15	Cc1nc(NCc2cc(F)ccc2F)nc(-n2ccnc2C)c1[N+](=O)[O-]	
1	Cc1nc(NCC2CCCO2)nc(-n2ccnc2C)c1[N+](=O)[O-] (stereo not given)	
0.2	Cc1nc(NCc2ccc(C(F)(F)F)cc2)nc(-n2ccnc2C)c1[N+](=O)[O-]	
0.15	Cc1nc(NC2CCC[C@H](C)C2)nc(-n2ccnc2C)c1[N+](=O)[O-] (stereo not given in full)	
0.7	Cc1nc(NC2CCCOC2C)nc(-n2ccnc2C)c1[N+](=O)[O-] (stereo not given)	
2.3	Cc1nc(NC(C)CCC(C)C)nc(-n2ccnc2C)c1[N+](=O)[O-] (stereo not given)	
0.2	Cc1nc(NC2CCC(C)CC2)nc(-n2ccnc2C)c1[N+](=O)[O-] (stereo not given)	
1	Nc1nc2c(ncn2COC(CO)CO)c(=O)[nH]1 [GANCICLOVIR]	EC99.9 (Human betaherpesvirus 5 [2]): 5 µM; CC50 [3]: > 100 µM; CC50 [4]: > 100 µM; CC50 at 360 h [5]: 30 µM
0.6	Cc1nc(NC2CCCC2)nc(-n2ccnc2C)c1[N+](=O)[O-]	
0.9	COCC(C)Nc1nc(C)c([N+](=O)[O-])c(-n2ccnc2C)n1 (stereo not given)	
0.5	Cc1nc(NCc2ccccn2)nc(-n2ccnc2C)c1[N+](=O)[O-]	
> 5	Cc1nc(NC2CCS(=O)(=O)CC2)nc(-n2ccnc2C)c1[N+](=O)[O-]	
0.2	Cc1nc(NCc2ccc(C(F)(F)F)cc2F)nc(-n2ccnc2C)c1[N+](=O)[O-]	
0.6	Cc1nc(N[C@@H]2CCO[C@H]2C)nc(-n2ccnc2C)c1[N+](=O)[O-]	
0.13	Cc1nc(N[C@H]2CCOC[C@@H]2C)nc(-n2ccnc2C)c1[N+](=O)[O-]	clearance [6]: 2.2 L/h/kg; bioavailability [7]: 57%
0.1	Cc1nc(N[C@H]2CCCC[C@@H]2C)nc(-n2ccnc2C)c1[N+](=O)[O-]	
0.3	Cc1nc(NCc2cccc(OC(F)(F)F)c2)nc(-n2ccnc2C)c1[N+](=O)[O-]	
2.3	COCCCNc1nc(C)c([N+](=O)[O-])c(-n2ccnc2C)n1	
3	Cc1nc(NC2CCOCC2)nc(-n2ccnc2C)c1[N+](=O)[O-]	
0.8	Cc1nc(NCc2cccnc2)nc(-n2ccnc2C)c1[N+](=O)[O-]	
0.3	Cc1nc(NCC2OCCC2C)nc(-n2ccnc2C)c1[N+](=O)[O-] (stereo not given)	
0.5	CCC(C)Nc1nc(C)c([N+](=O)[O-])c(-n2ccnc2C)n1 (stereo not given)	
1.5	Cc1nc(N[C@H]2CC=CC[C@H]2C)nc(-n2ccnc2C)c1[N+](=O)[O-]	
0.12	Cc1nc(NCC2CCCCC2)nc(-n2ccnc2C)c1[N+](=O)[O-]	
0.3	Cc1nc(NCc2ccc(Cl)cc2)nc(-n2ccnc2C)c1[N+](=O)[O-]	
0.2	CCSCCNc1nc(C)c([N+](=O)[O-])c(-n2ccnc2C)n1	
0.2	Cc1nc(NCc2cccc(Cl)c2Cl)nc(-n2ccnc2C)c1[N+](=O)[O-]	
2	Cc1nc(N[C@H]2CCS(=O)(=O)[C@@H]2C)nc(-n2ccnc2C)c1[N+](=O)[O-]	
0.15	Cc1nc(NC2CCC[C@@H](C)C2)nc(-n2ccnc2C)c1[N+](=O)[O-] (stereo not given in full)	
1	CCNc1nc(C)c([N+](=O)[O-])c(-n2ccnc2C)n1	
